Measured values taken from ChEMBL document CHEMBL4425125, “Development of a Dual-Acting Antibacterial Agent (TNP-2092) for the Treatment of Persistent Bacterial Infections” (J Med Chem, 2016).
In brackets after ≈: the same amount, converted by molar mass.

Experiments:
Staphylococcus aureus [1] = assay: Antimicrobial activity against Staphylococcus aureus isogenic forms expressing rpoB H481Y and gyrA S84L mutant; type: functional
Staphylococcus aureus [2] = assay: Bactericidal activity against methicillin-resistant Staphylococcus aureus 67-0; type: functional
Staphylococcus aureus [3] = assay: Antimicrobial activity against methicillin-resistant Staphylococcus aureus 67-0; type: functional
Staphylococcus aureus [4] = assay: Antimicrobial activity against Staphylococcus aureus isogenic forms expressing rpoB H481Y mutant; type: functional
Staphylococcus aureus [5] = assay: Antimicrobial activity against Staphylococcus aureus isogenic forms expressing parC S80F mutant; type: functional
Procedure, shortened: (§1)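 MIC (μg/mL) on otherwise isogenic derivatives of S. aureus ATCC 29213 that carry the rifamycin-resistance allele rpoB H481Y and/or the quinolone-resistance alleles parC S80F and gyrA S84L. The wild-type parent is the reference strain. MICs were determined both by agar dilution and by broth dilution, tested side by side on the same panel.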

Staphylococcus aureus [6] = assay: Antimicrobial activity against Staphylococcus aureus isogenic forms expressing gyrA S84L mutant; type: functional
Staphylococcus aureus [7] = assay: Antimicrobial activity against Staphylococcus aureus isogenic forms expressing rpoB H481Y and parC S80F mutant; type: functional; procedure, shortened: as §1
Staphylococcus aureus [8] = assay: Antimicrobial activity against wild type Staphylococcus aureus; type: functional
Staphylococcus aureus [9] = assay: Antimicrobial activity against Staphylococcus aureus isogenic forms expressing gyrA S84L and parC S80F mutant; type: functional; procedure, shortened: as §1
Staphylococcus aureus [10] = assay: Antimicrobial activity against Staphylococcus aureus isogenic forms expressing rpoB H481Y/gyrA S84L/parC S80F mutant; type: functional; procedure, shortened: as §1
Staphylococcus aureus [11] = assay: Bactericidal activity against methicillin-sensitive Staphylococcus aureus 29213 infected in mouse macrophages assessed as induction of bacterial kill at 4 ug/ml in presence of 4 ug/ml rifampin after 24 hrs; type: functional
[12] = test system: Staphylococcus epidermidis; assay: Antimicrobial activity against methicillin-sensitive Staphylococcus epidermidis clinical isolates by broth dilution method; type: functional
[13] = test system: Staphylococcus epidermidis; assay: Antimicrobial activity against methicillin-resistant Staphylococcus epidermidis clinical isolates by broth dilution method; type: functional
[14] = Inhibition of wild type Staphylococcus aureus RNA polymerase assessed as reduction in RNA product formation
Staphylococcus aureus [15] = assay: Antimicrobial activity against methicillin-sensitive Staphylococcus aureus clinical isolates by broth dilution method; type: functional
[16] = Inhibition of RIF-resistant Staphylococcus aureus RNA polymerase RpoB H481Y mutant assessed as reduction in RNA product formation
Staphylococcus aureus [17] = assay: Antimicrobial activity against methicillin-resistant Staphylococcus aureus clinical isolates by broth dilution method; type: functional
Streptococcus pyogenes = assay: Antimicrobial activity against Streptococcus pyogenes clinical isolates by broth dilution method; type: functional
Streptococcus agalactiae = assay: Antimicrobial activity against Streptococcus agalactiae clinical isolates by broth dilution method; type: functional
Streptococcus pneumoniae = assay: Antimicrobial activity against Streptococcus pneumoniae clinical isolates by broth dilution method; type: functional

Structure (SMILES) | MIC (Staphylococcus aureus [1]) [µg/mL] | MBC (Staphylococcus aureus [2]) [µg/mL] | MIC (Staphylococcus aureus [3]) [µg/mL] | MIC (Staphylococcus aureus [4]) [µg/mL] | MIC (Staphylococcus aureus [5]) [µg/mL] | MIC (Staphylococcus aureus [6]) [µg/mL] | MIC (Staphylococcus aureus [7]) [µg/mL] | MIC (Staphylococcus aureus [8]) [µg/mL] | MIC (Staphylococcus aureus [9]) [µg/mL] | MIC (Staphylococcus aureus [10]) [µg/mL] | further results
C[C@H]1COc2c(N3CCN(C)CC3)c(F)cc3c(=O)c(C(=O)O)cn1c23.C[C@H]1COc2c(N3CCN(C)CC3)c(F)cc3c(=O)c(C(=O)O)cn1c23.O [LEVOFLOXACIN] | 0.25 | 2 | 2 | 0.25 | 1 | 0.25 | 1 | 0.25 | 8 | 8 | –
COc1c(N2C[C@@H]3CCCN[C@@H]3C2)c(F)cc2c(=O)c(C(=O)O)cn(C3CC3)c12 [MOXIFLOXACIN] | – | – | – | – | – | – | – | – | – | – | Activity (Staphylococcus aureus [11]): <=99.9%
CO[C@H]1/C=C/O[C@@]2(C)Oc3c(C)c(O)c4c(O)c(c(/C=N/N5CCN(C)CC5)c(O)c4c3C2=O)NC(=O)/C(C)=C\C=C\[C@H](C)[C@H](O)[C@@H](C)[C@@H](O)[C@@H](C)[C@H](OC(C)=O)[C@@H]1C [RIFAMPIN] | > 250 | 2 (≈ 2.43 µM) | 0.008 (≈ 0.00972 µM) | > 250 | 0.008 (≈ 0.00972 µM) | 0.008 (≈ 0.00972 µM) | > 250 | 0.008 (≈ 0.00972 µM) | 0.008 (≈ 0.00972 µM) | > 250 | MIC50 [12]: 0.015 µg/mL (≈ 0.0182 µM); MIC90 [12]: 0.015 µg/mL (≈ 0.0182 µM); MIC [13]: >=0.004 - 4 ug ml-1; MIC50 ([13]; Staphylococcus epidermidis): 0.015 µg/mL (≈ 0.0182 µM); MIC90 ([13]; Staphylococcus epidermidis): > 4 µg/mL; IC50 [14]: 15 nM; MIC50 (Staphylococcus aureus [15]): 0.015 µg/mL (≈ 0.0182 µM); MIC90 (Staphylococcus aureus [15]): 0.015 µg/mL (≈ 0.0182 µM); IC50 [16]: > 25000 nM; MIC (Staphylococcus aureus [17]): 0.008 to 4 µg/mL (≈ 0.00972 to 4.86 µM); MIC50 (Staphylococcus aureus [17]): 0.015 µg/mL (≈ 0.0182 µM); MIC90 (Staphylococcus aureus [17]): 0.015 µg/mL (≈ 0.0182 µM); MIC50 (Streptococcus pyogenes): 0.06 µg/mL (≈ 0.0729 µM); MIC90 (Streptococcus pyogenes): 0.12 µg/mL (≈ 0.146 µM); MIC (Streptococcus agalactiae): 0.03 to 2 µg/mL (≈ 0.0365 to 2.43 µM); MIC50 (Streptococcus agalactiae): 0.12 µg/mL (≈ 0.146 µM); MIC90 (Streptococcus agalactiae): 0.12 µg/mL (≈ 0.146 µM); MIC (Streptococcus pneumoniae): 0.12 to 1 µg/mL (≈ 0.146 to 1.22 µM); MIC50 (Streptococcus pneumoniae): 0.25 µg/mL (≈ 0.304 µM); MIC90 (Streptococcus pneumoniae): 0.25 µg/mL (≈ 0.304 µM)
CN[C@H](CC(C)C)C(=O)N[C@H]1C(=O)N[C@@H](CC(N)=O)C(=O)N[C@H]2C(=O)N[C@H]3C(=O)N[C@H](C(=O)N[C@H](C(=O)O)c4cc(O)cc(O)c4-c4cc3ccc4O)[C@H](O)c3ccc(c(Cl)c3)Oc3cc2cc(c3O[C@@H]2O[C@H](CO)[C@@H](O)[C@H](O)[C@H]2O[C@H]2C[C@](C)(N)[C@H](O)[C@H](C)O2)Oc2ccc(cc2Cl)[C@H]1O [VANCOMYCIN] | – | 1 (≈ 0.69 µM) | 1 (≈ 0.69 µM) | – | – | – | – | – | – | – | –
